# Results: ChEMBL document CHEMBL5661979, “Pharmacological inhibition of BMK1 suppresses tumor growth through promyelocytic leukemia protein” (Cancer Cell, 2010)
# The source made the active and inactive calls. No cut-off for these calls is given here.
# Experiments:
# [1] = molecular target: RAC-alpha serine/threonine-protein kinase (Homo sapiens, UniProt P31749); assay: Inhibition of AKT1 in human HeLa cells lysate pre incubated for 15 mins followed by ATP acyl phosphate probe addition and measured after 10 mins by LC-MS/MS analysis; assay type: subcellular
# Summary of the method: (§1)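 HeLa cell lysates (5 mg/mL total protein) were preincubated with inhibitor at 0, 0.8, 2, 10 or 50 μM for 15 min. ATP or ADP acylphosphate probe was then added (5 μM final) for 10 min, and reactions were stopped with urea. Up to four fragment ions per kinase probe-peptide were quantified by targeted MS. % inhibition was taken relative to untreated lysate. Run in duplicate.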
# [2] = molecular target: Protein kinase C theta type (Homo sapiens, UniProt Q04759); assay: Inhibition of PKCtheta in human HeLa cells lysate at 50 uM pre incubated for 15 mins followed by ATP acyl phosphate probe addition and measured after 10 mins by LC-MS/MS analysis relative to control; assay type: subcellular; conditions: time 25.0 min
# [3] = molecular target: Acylglycerol kinase, mitochondrial (Homo sapiens, UniProt Q53H12); assay: Inhibition of AGK in human HeLa cells lysate pre incubated for 15 mins followed by ATP acyl phosphate probe addition and measured after 10 mins by LC-MS/MS analysis; assay type: subcellular; summary of the method: as §1
# [4] = molecular target: Serine/threonine-protein kinase DCLK1 (Homo sapiens) (UniProt O15075); assay: Inhibition of DCAMKL1 (unknown origin) assessed as remaining activity at 10 uM by ATP-competition binding assay relative to control
# HeLa = assay: Antiproliferative activity against human HeLa cells over expressing BMK1 assessed as reduction in cell viability at 5 uM after 48 hrs by MTT assay; assay type: functional, cell-based
# Summary of the method: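 HeLa cells were infected with empty adenovirus or adenovirus encoding dominant-negative BMK1(AEF). After 24 hr they were treated with or without 5 μM drug for 48 hr and read by MTT. % growth inhibition = (1 − MTT of group / MTT of Ad-EV-only cells) × 100. n = 3.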
# [5] = Inhibition of HGK/MINK/TNIK in human HeLa cells lysate at 50 uM pre incubated for 15 mins followed by ATP acyl phosphate probe addition and measured after 10 mins by LC-MS/MS analysis relative to control; conditions: 25 min, condition cancer
# [6] = molecular target: Serine/threonine-protein kinase PRP4 homolog (Homo sapiens, UniProt Q13523); assay: Inhibition of PRP4 in human HeLa cells lysate pre incubated for 15 mins followed by ATP acyl phosphate probe addition and measured after 10 mins by LC-MS/MS analysis; assay type: subcellular
# [7] = molecular target: Cyclin-dependent kinase 16 (Homo sapiens, UniProt Q00536); assay: Inhibition of PCTAIRE1 in human HeLa cells lysate at 2 uM pre incubated for 15 mins followed by ADP acyl phosphate probe addition and measured after 10 mins by LC-MS/MS analysis relative to control; assay type: subcellular; conditions: time 25.0 min
# [8] = Inhibition of MSK1/2 in human HeLa cells lysate pre incubated for 15 mins followed by ATP acyl phosphate probe addition and measured after 10 mins by LC-MS/MS analysis; assay type: subcellular
# Wee1-like protein kinase = Wee1-like protein kinase (Homo sapiens, UniProt P30291); assay: Inhibition of Wee1 in human HeLa cells lysate pre incubated for 15 mins followed by ATP acyl phosphate probe addition and measured after 10 mins by LC-MS/MS analysis; assay type: subcellular
# [9] = molecular target: Serine/threonine-protein kinase SMG1 (Homo sapiens, UniProt Q96Q15); assay: Inhibition of SMG1 in human HeLa cells lysate at 50 uM pre incubated for 15 mins followed by ATP acyl phosphate probe addition and measured after 10 mins by LC-MS/MS analysis relative to control; assay type: subcellular; conditions: time 25.0 min
# [10] = molecular target: Mitogen-activated protein kinase kinase kinase kinase 2 (Homo sapiens, UniProt Q12851); assay: Inhibition of GCK in human HeLa cells lysate pre incubated for 15 mins followed by ADP acyl phosphate probe addition and measured after 10 mins by LC-MS/MS analysis; assay type: subcellular
# [11] = molecular target: Serine/threonine-protein kinase D3 (Homo sapiens, UniProt O94806); assay: Inhibition of PKD3 in human HeLa cells lysate pre incubated for 15 mins followed by ADP acyl phosphate probe addition and measured after 10 mins by LC-MS/MS analysis; assay type: subcellular
# [12] = molecular target: T1, Serine/threonine-protein kinase A-Raf (Homo sapiens) (UniProt P10398); assay: Inhibition of ARAF in human HeLa cells lysate at 50 uM pre incubated for 15 mins followed by ATP acyl phosphate probe addition and measured after 10 mins by LC-MS/MS analysis relative to control; assay type: subcellular; conditions: time 25.0 min
# T1 sequence (whole entry): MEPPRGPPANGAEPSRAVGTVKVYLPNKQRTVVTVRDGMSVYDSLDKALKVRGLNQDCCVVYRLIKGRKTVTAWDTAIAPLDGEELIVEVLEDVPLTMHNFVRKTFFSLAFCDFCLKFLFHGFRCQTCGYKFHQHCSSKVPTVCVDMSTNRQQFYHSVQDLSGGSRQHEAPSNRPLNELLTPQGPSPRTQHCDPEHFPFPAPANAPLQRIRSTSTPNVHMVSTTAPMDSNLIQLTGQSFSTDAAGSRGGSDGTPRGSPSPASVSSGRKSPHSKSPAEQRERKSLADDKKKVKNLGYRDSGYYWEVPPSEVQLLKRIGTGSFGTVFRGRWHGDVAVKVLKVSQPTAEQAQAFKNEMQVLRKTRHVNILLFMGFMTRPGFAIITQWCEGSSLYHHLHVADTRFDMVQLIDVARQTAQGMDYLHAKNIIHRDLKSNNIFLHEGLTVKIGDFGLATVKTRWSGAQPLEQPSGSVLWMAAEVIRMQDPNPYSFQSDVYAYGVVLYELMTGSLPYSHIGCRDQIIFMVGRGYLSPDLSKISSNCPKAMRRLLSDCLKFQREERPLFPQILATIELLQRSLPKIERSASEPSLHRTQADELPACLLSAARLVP
# Summary of the method: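 KiNativ-type profiling in HeLa lysate (5 mg/mL total protein). Lysate preincubated 15 min with inhibitor at 50, 10, 2, 0.8 or 0 μM, then ATP or ADP acylphosphate probe added (5 μM final) for 10 min. Reaction stopped with urea and analysed by targeted MS, using up to four fragment ions per kinase peptide-probe conjugate. % inhibition calculated against untreated lysate. Duplicate reactions.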
# [13] = Inhibition of NEK6/7 in human HeLa cells lysate at 2 uM pre incubated for 15 mins followed by ADP acyl phosphate probe addition and measured after 10 mins by LC-MS/MS analysis relative to control; conditions: 25 min, condition cancer
# [14] = molecular target: Serine/threonine-protein kinase ULK3 (Homo sapiens, UniProt Q6PHR2); assay: Inhibition of ULK3 in human HeLa cells lysate pre incubated for 15 mins followed by ADP acyl phosphate probe addition and measured after 10 mins by LC-MS/MS analysis; assay type: subcellular
# PKC alpha and beta-2 = PKC alpha and beta-2 (Homo sapiens, UniProt P17252+P05771); assay: Inhibition of PKCalpha/beta in human HeLa cells lysate pre incubated for 15 mins followed by ATP acyl phosphate probe addition and measured after 10 mins by LC-MS/MS analysis; assay type: subcellular
# Lewis lung carcinoma = assay: Antitumor activity against mouse LL2 cells transfected with Ad-BMK1 allografted in C57Bl/6 mouse assessed as reduction tumor growth at 50 mg/kg, ip administered on day 7 post implantation measured after 17 days; assay type: functional, organism-based; conditions: time 10.0 day
# Summary of the method: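 LL/2 cells (1×10^6) were injected s.c. into C57Bl/6 mice; 6 per group. Ad-EV or Ad-BMK1(AEF) was given intratumorally on days 7, 11, 15 and 19. Drug was dosed at 50 mg/kg i.p. twice daily from day 8 to day 20; control groups received carrier solution.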
# Serine/threonine-protein kinase PRP4 homolog, sequence (Q13523 whole entry): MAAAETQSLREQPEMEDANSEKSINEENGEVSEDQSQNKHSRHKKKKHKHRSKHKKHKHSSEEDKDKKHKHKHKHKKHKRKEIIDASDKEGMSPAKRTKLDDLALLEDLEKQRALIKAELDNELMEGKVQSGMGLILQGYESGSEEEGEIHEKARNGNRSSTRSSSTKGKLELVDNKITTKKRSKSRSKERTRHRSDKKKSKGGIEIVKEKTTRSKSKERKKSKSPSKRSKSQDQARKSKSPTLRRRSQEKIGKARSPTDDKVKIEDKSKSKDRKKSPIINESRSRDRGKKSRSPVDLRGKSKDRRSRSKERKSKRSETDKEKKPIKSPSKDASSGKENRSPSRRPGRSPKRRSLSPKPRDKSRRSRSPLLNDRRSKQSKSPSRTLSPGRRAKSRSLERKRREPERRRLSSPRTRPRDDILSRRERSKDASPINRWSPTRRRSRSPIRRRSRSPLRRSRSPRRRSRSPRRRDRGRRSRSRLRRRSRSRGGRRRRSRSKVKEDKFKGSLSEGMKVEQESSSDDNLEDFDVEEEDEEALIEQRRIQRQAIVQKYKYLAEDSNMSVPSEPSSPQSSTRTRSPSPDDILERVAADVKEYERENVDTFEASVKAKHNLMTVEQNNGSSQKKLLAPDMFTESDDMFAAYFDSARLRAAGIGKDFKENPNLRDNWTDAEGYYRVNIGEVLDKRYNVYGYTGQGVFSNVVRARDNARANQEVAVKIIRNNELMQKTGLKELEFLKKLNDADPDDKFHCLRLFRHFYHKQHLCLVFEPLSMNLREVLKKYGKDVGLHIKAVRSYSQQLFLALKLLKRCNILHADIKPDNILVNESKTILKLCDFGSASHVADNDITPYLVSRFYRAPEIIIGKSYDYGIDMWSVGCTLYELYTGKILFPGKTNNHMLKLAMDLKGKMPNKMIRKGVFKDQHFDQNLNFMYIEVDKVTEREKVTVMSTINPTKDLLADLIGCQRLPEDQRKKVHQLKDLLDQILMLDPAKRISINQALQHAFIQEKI
# Wee1-like protein kinase, sequence (P30291 whole entry): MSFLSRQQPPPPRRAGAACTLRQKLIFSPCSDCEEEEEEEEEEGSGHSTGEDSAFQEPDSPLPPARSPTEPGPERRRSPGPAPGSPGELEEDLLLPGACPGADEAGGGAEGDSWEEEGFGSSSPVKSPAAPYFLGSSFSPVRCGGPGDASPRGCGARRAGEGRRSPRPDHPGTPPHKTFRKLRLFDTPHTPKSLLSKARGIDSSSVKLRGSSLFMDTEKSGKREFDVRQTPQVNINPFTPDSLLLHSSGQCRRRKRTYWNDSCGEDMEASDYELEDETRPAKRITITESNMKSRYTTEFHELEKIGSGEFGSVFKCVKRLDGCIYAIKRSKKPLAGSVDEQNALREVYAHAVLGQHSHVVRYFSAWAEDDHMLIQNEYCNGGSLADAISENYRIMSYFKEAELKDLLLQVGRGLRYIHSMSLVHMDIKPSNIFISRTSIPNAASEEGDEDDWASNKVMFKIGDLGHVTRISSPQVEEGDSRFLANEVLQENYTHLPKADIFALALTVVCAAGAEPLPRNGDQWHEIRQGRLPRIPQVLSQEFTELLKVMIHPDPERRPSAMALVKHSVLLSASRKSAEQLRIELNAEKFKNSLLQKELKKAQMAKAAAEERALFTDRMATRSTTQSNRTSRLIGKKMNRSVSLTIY
# Serine/threonine-protein kinase D3, sequence (O94806 whole entry): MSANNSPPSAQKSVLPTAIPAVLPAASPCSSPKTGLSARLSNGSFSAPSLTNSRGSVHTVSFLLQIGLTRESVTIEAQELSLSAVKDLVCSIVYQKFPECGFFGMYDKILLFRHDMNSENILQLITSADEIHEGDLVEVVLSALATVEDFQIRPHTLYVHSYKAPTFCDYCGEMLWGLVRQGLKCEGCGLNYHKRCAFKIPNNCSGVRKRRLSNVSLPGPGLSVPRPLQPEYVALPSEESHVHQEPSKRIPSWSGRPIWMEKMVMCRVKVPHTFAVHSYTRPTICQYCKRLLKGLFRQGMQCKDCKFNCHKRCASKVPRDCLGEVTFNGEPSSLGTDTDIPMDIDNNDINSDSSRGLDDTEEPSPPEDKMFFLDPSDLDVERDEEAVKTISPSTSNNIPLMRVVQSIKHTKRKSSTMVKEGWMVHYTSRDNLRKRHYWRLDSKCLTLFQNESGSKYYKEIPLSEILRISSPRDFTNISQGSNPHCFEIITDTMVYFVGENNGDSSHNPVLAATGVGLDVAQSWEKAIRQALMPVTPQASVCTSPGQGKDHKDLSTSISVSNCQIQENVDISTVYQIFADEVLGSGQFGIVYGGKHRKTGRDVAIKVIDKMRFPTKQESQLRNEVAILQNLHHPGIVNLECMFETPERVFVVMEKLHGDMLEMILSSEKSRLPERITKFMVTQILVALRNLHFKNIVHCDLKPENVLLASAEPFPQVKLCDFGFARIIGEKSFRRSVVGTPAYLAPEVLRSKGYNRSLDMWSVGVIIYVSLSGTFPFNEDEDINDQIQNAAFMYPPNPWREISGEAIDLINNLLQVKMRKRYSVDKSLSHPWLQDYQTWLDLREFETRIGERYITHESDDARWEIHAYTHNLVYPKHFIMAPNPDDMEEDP
# Protein kinase C theta type, sequence (Q04759 whole entry, looked up): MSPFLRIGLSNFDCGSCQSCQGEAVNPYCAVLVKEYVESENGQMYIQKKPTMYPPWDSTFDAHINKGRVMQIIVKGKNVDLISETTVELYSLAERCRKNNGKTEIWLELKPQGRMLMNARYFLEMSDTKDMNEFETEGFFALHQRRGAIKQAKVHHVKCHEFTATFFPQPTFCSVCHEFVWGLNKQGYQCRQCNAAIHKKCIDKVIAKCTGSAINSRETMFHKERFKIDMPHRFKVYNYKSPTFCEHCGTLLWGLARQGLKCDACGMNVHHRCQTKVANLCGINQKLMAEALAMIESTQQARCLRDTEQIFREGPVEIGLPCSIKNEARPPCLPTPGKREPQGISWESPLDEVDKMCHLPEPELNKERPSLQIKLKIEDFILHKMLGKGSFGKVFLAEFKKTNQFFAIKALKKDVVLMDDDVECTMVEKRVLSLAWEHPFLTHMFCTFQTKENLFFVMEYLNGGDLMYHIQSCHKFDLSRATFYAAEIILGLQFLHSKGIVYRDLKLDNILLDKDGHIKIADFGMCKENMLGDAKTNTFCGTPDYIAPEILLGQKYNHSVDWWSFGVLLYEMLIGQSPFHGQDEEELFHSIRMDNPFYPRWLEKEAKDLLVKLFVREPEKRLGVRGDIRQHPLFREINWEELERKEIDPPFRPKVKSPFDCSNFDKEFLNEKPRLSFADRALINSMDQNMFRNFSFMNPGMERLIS
# Mitogen-activated protein kinase kinase kinase kinase 2, sequence (Q12851 whole entry): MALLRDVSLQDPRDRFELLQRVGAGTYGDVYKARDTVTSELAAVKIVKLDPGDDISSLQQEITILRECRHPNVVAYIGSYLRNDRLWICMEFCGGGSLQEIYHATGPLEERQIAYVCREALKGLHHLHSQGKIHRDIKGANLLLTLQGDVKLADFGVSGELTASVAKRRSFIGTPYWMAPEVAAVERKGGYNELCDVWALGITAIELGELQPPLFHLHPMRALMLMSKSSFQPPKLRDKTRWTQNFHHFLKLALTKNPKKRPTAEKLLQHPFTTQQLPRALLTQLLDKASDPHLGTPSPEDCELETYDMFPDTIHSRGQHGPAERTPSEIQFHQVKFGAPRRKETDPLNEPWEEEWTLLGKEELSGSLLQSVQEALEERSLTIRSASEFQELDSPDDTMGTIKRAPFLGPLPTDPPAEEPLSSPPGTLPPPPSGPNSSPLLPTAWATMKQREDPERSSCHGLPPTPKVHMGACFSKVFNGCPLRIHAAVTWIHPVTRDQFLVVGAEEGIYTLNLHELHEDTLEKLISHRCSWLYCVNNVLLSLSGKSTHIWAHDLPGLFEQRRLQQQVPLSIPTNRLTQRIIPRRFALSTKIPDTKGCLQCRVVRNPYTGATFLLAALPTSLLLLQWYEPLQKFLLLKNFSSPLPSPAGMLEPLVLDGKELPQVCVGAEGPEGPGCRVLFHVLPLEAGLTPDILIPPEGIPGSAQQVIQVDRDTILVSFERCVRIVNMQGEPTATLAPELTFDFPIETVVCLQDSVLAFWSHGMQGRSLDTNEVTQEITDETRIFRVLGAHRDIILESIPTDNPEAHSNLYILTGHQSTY
# Serine/threonine-protein kinase DCLK1 (Homo sapiens), sequence (O15075 whole entry): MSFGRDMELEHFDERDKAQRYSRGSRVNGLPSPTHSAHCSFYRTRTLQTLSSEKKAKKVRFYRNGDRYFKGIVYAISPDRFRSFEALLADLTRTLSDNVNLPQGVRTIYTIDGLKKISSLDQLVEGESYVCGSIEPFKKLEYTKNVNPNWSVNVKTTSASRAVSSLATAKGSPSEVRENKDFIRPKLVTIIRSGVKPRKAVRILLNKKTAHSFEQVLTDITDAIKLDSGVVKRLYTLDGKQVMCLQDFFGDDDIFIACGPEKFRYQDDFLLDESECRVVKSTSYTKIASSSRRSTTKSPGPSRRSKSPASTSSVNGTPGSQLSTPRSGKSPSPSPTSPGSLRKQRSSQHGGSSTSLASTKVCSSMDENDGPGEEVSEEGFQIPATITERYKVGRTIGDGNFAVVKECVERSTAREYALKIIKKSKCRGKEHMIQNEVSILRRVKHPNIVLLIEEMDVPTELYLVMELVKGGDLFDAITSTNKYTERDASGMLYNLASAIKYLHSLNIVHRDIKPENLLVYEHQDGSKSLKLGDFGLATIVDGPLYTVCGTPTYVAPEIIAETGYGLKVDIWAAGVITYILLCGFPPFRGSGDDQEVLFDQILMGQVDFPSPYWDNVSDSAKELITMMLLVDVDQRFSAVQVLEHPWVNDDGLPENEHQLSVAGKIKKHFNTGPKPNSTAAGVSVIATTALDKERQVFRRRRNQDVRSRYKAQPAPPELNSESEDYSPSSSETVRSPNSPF
structure (smiles),measurement,setting,value
CCOc1cc(N2CCC(O)CC2)ccc1Nc1ncc2c(n1)N(C)c1ccccc1C(=O)N2C,IC50,[1],> 50 µM
same,inhibition,[2],1.8%
same,IC50,[3],> 50 µM
same,Activity,[4],0.9%
same,Activity,HeLa,Active
same,inhibition at 50 µM,[5],-2.6%
same,IC50,[6],> 50 µM
same,inhibition,[7],17.5%
same,IC50,[8],> 50 µM
same,IC50,Wee1-like protein kinase,> 50 µM
same,inhibition,[9],-1.9%
same,IC50,[10],> 50 µM
same,IC50,[11],> 50 µM
same,inhibition,[12],4.3%
same,inhibition at 2 µM,[13],6.4%
same,IC50,[14],> 50 µM
same,IC50,PKC alpha and beta-2,> 50 µM
same,Activity,Lewis lung carcinoma,Active
